Results: ChEMBL document CHEMBL2146387, “Synthesis and biological evaluation of a new vitamin D2 analogue” (Bioorg Med Chem Lett, 2012)

Tests used:
[1] = Cytotoxicity against human HN12 assessed as decrease in cell count after 120 hrs; assay type: functional; conditions: HN12, 120 h
[2] = tested on: Mus musculus; assay: Toxicity in mouse assessed as mortality at 5 ug/kg, ip qd for 4 days; assay type: organism-based; conditions: in vivo, 0.005 mg/kg, 96 h
How it was run: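 Mice, groups of 5, given daily intraperitoneal injection at 5 µg/kg body weight for 4 days, isopropanol vehicle group alongside. Blood collected before dosing and at 24, 48, 72 and 96 h for plasma calcium (arsenazo III absorbance). Health condition recorded daily; deaths noted. Experiment repeated two times.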

[3] = tested on: HCT-116; assay: Cytotoxicity against human HCT116 assessed as decrease in cell count after 120 hrs; assay type: functional, cell-based; conditions: HCT-116, 120 h
[4] = tested on: Mus musculus; assay: Toxicity in mouse assessed as increase in haematocrit at 5 ug/kg, ip qd for 4 days after 72 hrs of last postdose; assay type: organism-based; conditions: in vivo, 0.005 mg/kg
How it was run: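 Mice (n = 5/group) received a daily intraperitoneal injection at 5 µg/kg body weight for 4 days, with isopropanol as vehicle. Blood was drawn before dosing and at 24, 48, 72 and 96 h, and haematocrit was recorded from these samples.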

[5] = tested on: Mus musculus; assay: Toxicity in mouse assessed as increase in plasma calcium level at 5 ug/kg, ip qd for 4 days measured after 24 to 96 hrs postdose; assay type: organism-based; conditions: in vivo, 0.005 mg/kg
How it was run: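 Mice (n = 5/group) were dosed ip daily at 5 µg/kg body weight for 4 days, with isopropanol as vehicle. Plasma calcium was read by arsenazo III metallochromic absorbance before injection (0 h, basal) and at 24, 48, 72 and 96 h. Data are means ± SD of five animals, and the experiment was run twice.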

[6] = AUC (0 to 24 hrs) in mouse at 5 ug/kg; assay type: ADME, organism-based; parameters: dose 5 ug/kg, time < 24 hr; conditions: plasma, 0.005 mg/kg
[7] = Cmax in mouse at 5 ug/kg; assay type: ADME, organism-based; parameters: dose 5 ug/kg; conditions: in vivo, 0.005 mg/kg

## C=C1/C(=C\C=C2/CCC[C@]3(C)[C@@H]([C@H](C)/C=C\[C@H](C)C(O)(CC)CC)CC[C@@H]23)C[C@@H](O)C[C@@H]1O
[1]
  IC50: 5.05 nM
[2]
  Activity: Toxic
[3]
  IC50: 0.76 nM
[4]
  Activity: Toxic
[5]
  Activity: Toxic

## C=C1/C(=C\C=C2/CCC[C@]3(C)[C@@H]([C@H](C)CCCC(C)(C)O)CC[C@@H]23)C[C@@H](O)C[C@@H]1O [CALCITRIOL]
[2]
  Activity: Toxic
[6]
  AUC(0-t) at 24 h: > 40 ng·h/mL
[7]
  Cmax: > 10 ng/mL
[4]
  Activity: Toxic
[5]
  Activity: Toxic
